Assay outcomes (PubChem BioAssay)
M4 ag = agonists of human muscarinic M4 receptor (CHRM4) | activation, % at 3 µM | CHO-K1 hM4/Gqi5, Fluo-8 calcium fluorescence; vehicle 0%, full acetylcholine response 100% | AID 624127 | 0.14% of 360,000 active | P08173;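 active means activation above the run mean over all test wells plus 3 SD, cut at about 32% in these data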;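 further: peak over basal fluorescence ratio per well then scaled between controls; 0% = DMSO wells and 100% = acetylcholine at EC100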
Target sequence (P08173 whole entry, looked up): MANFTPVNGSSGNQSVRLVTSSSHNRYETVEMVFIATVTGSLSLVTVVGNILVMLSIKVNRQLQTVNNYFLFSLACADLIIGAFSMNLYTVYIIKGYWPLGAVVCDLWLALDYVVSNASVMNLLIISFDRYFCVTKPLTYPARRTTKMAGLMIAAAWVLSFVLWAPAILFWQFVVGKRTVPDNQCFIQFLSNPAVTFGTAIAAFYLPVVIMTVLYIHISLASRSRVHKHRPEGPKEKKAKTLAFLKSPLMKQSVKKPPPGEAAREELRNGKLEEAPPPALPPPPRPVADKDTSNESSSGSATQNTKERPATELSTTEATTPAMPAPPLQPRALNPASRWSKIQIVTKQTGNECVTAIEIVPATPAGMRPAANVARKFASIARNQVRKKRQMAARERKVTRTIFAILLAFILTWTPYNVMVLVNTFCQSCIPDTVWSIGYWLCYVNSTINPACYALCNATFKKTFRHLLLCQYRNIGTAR
M5 PAM = potentiates acetylcholine response at human M5 receptor; P08912; CHO-K1 hM5, Fluo-8 calcium, ACh EC20 PAM; 0% = ACh EC20, 100% = ACh EC100; activation, % at 3 µM; 0.3% of 360,000 active; AID 624038;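 active means activation above the run cutoff, the mean activation of all test compounds plus 3 SD, cut at about 18% in these data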
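Assay system – human M5 receptor in CHO-K1 cells · Read-out – % activation, ACh-normalized · Technique – Fluo-8 calcium fluorescence · Dosing – single-point, 3 µM nominal · Incubation – Fluo-8 loading 80 min at 37 °C plus 30 min room temperature · Repeats – singlicate, one well per test compound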
CHRM4 PAM = positive allosteric modulators of human muscarinic M4 receptor. P08173. CHO-K1 hM4/Gqi5, Fluo-8 calcium fluorescence, ACh EC20; 0% = ACh EC20, 100% = maximal ACh. activation, % at 3 µM. 0.4% of 360,000 active. AID 624126;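 active means activation above its plate's cutoff, the mean activation of sample wells plus 3 SD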
M5 ag = agonists of human muscarinic M5 receptor (CHRM5) | P08912 | CHO-K1 hM5 cells, Fluo-8 calcium fluorescence; 0% DMSO wells, 100% maximal acetylcholine response | activation, % at 3 µM | 0.19% of 360,000 active | AID 624037;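 active means activation above the run's mean over test compounds plus 3 SD, cut at about 23% in these data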;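 further: signal is peak over basal fluorescence ratio across the kinetic read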
CHRM4 antagonist = blocks acetylcholine activation of human M4 receptor; 0.73% of 360,000 active; AID 624125; inhibition, % at 3 µM; P08173; CHO-hM4 cells, ACh EC80, Fluo-8 calcium fluorescence;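 active means inhibition above its plate's cutoff, the mean inhibition of sample wells plus 3 SD, cut at about 27% in these data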;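 further: 0% = acetylcholine EC80 with DMSO and 100% = DMSO without agonist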
CHRM5 antagonist = CHRM5 antagonism in calcium assay. AID 624040. inhibition, % at 3 µM. 0.59% of 360,000 active. CHO-hM5 cells, Fluo-8 calcium fluorescence, ACh EC80;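 active means inhibition above a per-plate cutoff, the mean of that plate's test compounds plus 3 SD, cut at about 27% in these data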;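 further: 0% = acetylcholine EC80 with DMSO and 100% = DMSO without agonist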
Numbers without * were called inactive. Shown are actives, neighbours in structure and some others; about 1.8% of the full set was active somewhere.

SMILES	M4 ag	M5 PAM	CHRM4 PAM	M5 ag	CHRM4 antagonist	CHRM5 antagonist
COc1cccc(N2CCN(c3ncnc4c3[nH]c3ccc(F)cc34)CC2C)c1 (configuration not stated)	27.6	-22.8	-23.1	7.1	85.3*	76.9*
C[C@H](CO)N1C[C@H](C)[C@@H](CN(C)C(=O)NC2CCCCC2)Oc2ccc(NC(=O)CCC(F)(F)F)cc2C1=O	1.7	7.0	24.3*	2.2	-0.1	-0.8
CCCC(C(=O)Nc1ccc(S(=O)(=O)N2CCOCC2)cc1)c1ccccc1 (configuration not stated)	22.1	-5.8	-5.3	23.3*	4.4	5.2
O=S(=O)(c1cccs1)N1CCN(c2ccc(O)cc2)CC1	2.7	-8.1	-2.2	-0.4	8.6	14.1
CCOC(=O)Nc1ccc2c(C)cc(=O)oc2c1	2.7	-7.9	5.1	1.7	4.0	2.0
COc1ccc(-c2cc(C3CCN(c4ccc(C(C)=O)cc4[N+](=O)[O-])CC3)[nH]n2)cc1	6.1	-3.2	-9.5	-0.3	6.2	2.6
CCC1CCCCN1CCCNC(=O)c1cn(CC)c2ccc(S(=O)(=O)N3CCc4ccccc4C3)cc2c1=O (configuration not stated)	-0.6	0.3	-22.5	-14.8	31.3*	5.4
CCOC(=O)c1c(NC(=O)COC(=O)Cn2cnc3c2c(=O)n(C)c(=O)n3C)sc(C)c1CC	2.8	-8.9	23.8*	1.0	-4.6	6.2
CCCCCCCCCCn1ccc(=N)cc1	0.6	-18.3	-13.9	-18.1	38.1*	13.8
CCc1ccc2c(c1)Sc1ccccc1CC2N1CCN(C)CC1 (configuration not stated)	25.3	-28.5	-71.7	-12.1	32.6*	8.8
CCc1nnc(NC(=O)CSc2nnc3nc(C)cc(C)n23)s1	1.8	0.1	18.4*	-3.0	-21.2	9.9
Cc1ccc(S(=O)(=O)N2CCC(C(=O)OC(C)C(=O)NCc3ccccc3)CC2)cc1C (configuration not stated)	4.2	1.0	-3.4	-4.8	0.0	15.9
COc1cc(/C=C/C(O)=C/C(=O)/C=C/c2ccc(O)cc2)ccc1O	49.8*	-34.8	-17.4	47.9*	27.3*	40.6*
Cc1ccc(-c2nc(COC(=O)C3=NN(c4ccccc4)C(=O)CC3)cs2)cc1	0.1	-5.3	-8.2	-9.2	0.6	4.5
CCOC(=O)[C@]12CCC=C1N(Cc1ccco1)C(=O)[C@H](CC(=O)NCCCN1CCCC1=O)C2	0.0	3.9	2.4	0.6	0.4	-4.4
CCOC(=O)c1ccc(NC(=O)c2c(N)n(C)c(=O)n(C)c2=O)cc1	1.4	7.6	7.0	0.4	5.0	15.7
O=C(COc1ncnc2ccc(Br)cc12)NC1CCCC1	1.8	4.3	24.9*	3.1	-11.2	-4.4
O=C(Nc1ccc(Cl)c(Cl)c1)OCc1cncs1	8.3	-9.7	2.1	-3.5	20.0	17.2
O=C(CCl)Nc1ccccc1C(=O)c1ccccc1	0.2	8.1	19.8*	-11.6	-6.0	3.5
COc1ccc(/C=C(/C#N)C(=O)Nc2cc(C)ccc2C)cc1C(=O)O	1.0	1.2	29.0*	2.2	3.6	2.2
COc1ccc(Cl)cc1NC(=O)c1nnn(CC(=O)Nc2ccc3c(c2)OCO3)c1N	1.6	3.2	19.9*	-3.0	8.5	-9.3
COC(=O)C1CCN(c2cc(Cl)nc(N)n2)CC1	0.2	-3.9	-0.6	0.9	-9.8	5.5
CCN(CC)CCC#CC1(O)c2ccccc2-c2ccccc21	0.0	-33.3	-15.6	-21.6	73.3*	87.1*
Cc1cc2c3c(c1)C(C)CC(C)(C)N3C(=O)C2=O (configuration not stated)	2.0	-2.9	-6.6	19.0	-10.2	2.1
Cc1cc(/C=N/NC(=O)C(=O)NCc2ccccn2)c(C)n1-c1cccc(Br)c1	3.5	3.5	-7.2	-2.3	-9.5	-6.0
SMILES	M4 ag	M5 PAM	CHRM4 PAM	M5 ag	CHRM4 antagonist	CHRM5 antagonist
COc1cccc(CNC(=O)CCC2CCCN(C3CCOCC3)C2)c1 (configuration not stated)	0.1	-5.8	2.5	-5.1	7.9	15.1
O=C(c1ccco1)N1CCN(S(=O)(=O)c2cccc(Cl)c2)CC1	2.3	1.9	-8.4	-8.5	4.6	-0.9
O=[N+]([O-])c1ccc(C[n+]2cccc3c4ccccc4ccc32)cc1	0.8	2.9	-4.7	-7.9	0.2	13.6
CCCCN1C(=O)N(c2ccc(Cl)cc2)C(C)(O)CC1(C)C (configuration not stated)	-0.8	3.3	0.1	-3.9	-1.0	4.4
Cc1cc(C(=O)COC(=O)c2cc(Cl)ccc2N)c(C)n1Cc1ccco1	1.5	-0.3	19.4*	2.4	6.1	9.8
CC(=O)c1ccc(S(=O)(=O)N2CCCC(N(C)CCc3ccccn3)C2)cc1 (configuration not stated)	10.3	-8.6	-3.8	-2.1	9.6	15.3
CC(=O)c1cccc(NC(=S)NC(=O)c2ccc(C)cc2)c1	1.4	7.9	25.9*	-3.0	-1.9	3.7
COc1ccc(C(CNC(=O)c2cccc(S(=O)(=O)Nc3cccc(C)c3)c2)N2CCOCC2)cc1 (configuration not stated)	1.9	3.8	5.6	0.8	-2.2	4.0
O=C(O)CC(SCC(=O)Nc1ccccc1)C(=O)O (configuration not stated)	0.5	5.8	22.0*	1.1	-12.3	-2.0
Cc1ccc(SCc2[nH]nc3c2C2(C(=O)Nc4ccc([N+](=O)[O-])cc42)C(C#N)=C(N)O3)cc1 (configuration not stated)	1.7	25.1*	50.9*	-1.9	0.8	-5.0
CCC(=O)N(Cc1ccco1)c1nc(-c2ccc(OC)cc2)cs1	-0.8	-1.7	-3.6	-2.4	3.3	1.1
CN1\C(=C/C=C/C=C/C=[N+](C)C)C(C)(C)c2ccccc21	8.2	-9.3	-14.4	37.8*	20.8	9.2
C[N+](C)(CCOc1ccccc1)Cc1ccccc1	0.2	-4.8	-4.2	-1.6	7.5	6.6
CC(C)C[C@H]1CNC(=S)N1CC1CCN(CC2CCCC2)CC1	0.5	-14.7	-5.8	-3.0	-7.1	-3.1
C/C(=N\NC(=O)COc1ccc(C)cc1C(C)C)c1ccc(-n2ccnc2)cc1	1.0	0.9	-4.8	-0.9	47.9*	3.5
